Shown are actives, neighbours in structure and some others; about 2.2% of the full set was active somewhere.
PKD1 kinase inh: inhibitors of human PKD1 kinase, biochemical, fluorescence polarization. Serine/threonine-protein kinase D1 (Homo sapiens), Q15139. PKD1 kinase fluorescence polarization assay. inhibition, % (test concentration not listed). 200,000 compounds, 0.056% hits. AID 797, 2007; in the data active = inhibition above about 50%
RBBP9 inhibitor: human RBBP9 inhibitors, primary screen, biochemical, fluorescence polarization, FP-Rh probe, HTS. Serine hydrolase RBBP9 (Homo sapiens), O75884. recombinant RBBP9. inhibition, % at 7.94 µM. 220,000 compounds, 0.2% hits. AID 1515, 2009;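 active = inhibition above the campaign mean of all tested compounds plus 3 SD, cut at about 14% in these data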;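 note: plate controls were DMSO wells with RBBP9 for no effect and wells lacking RBBP9 protein for full effect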
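System: RBBP9 protein / Buffer or medium: Tris/NaCl buffer pH 8.0 with 0.1% Pluronic / Probe or stimulus: Serine-hydrolase probe FP-Rh, 375 nM pre-mixing / Dosing: 7.94 µM single dose, 0.794% DMSO / Times: enzyme-compound preincubation 30 min, then probe labeling 45 min, 25 °C / Technique: fluorescence polarization (mP), excitation 525 nm, emission 598 nm / Replication: singlicate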
p97 inhibitor: inhibitors of human p97 ATPase, primary screen, biochemical; Transitional endoplasmic reticulum ATPase (Homo sapiens), P55072; recombinant p97 ATPase, Kinase-Glo ATP luminescence, 3 h; inhibition, % at 8 µM; 220,000 compounds, 0.42% hits; AID 1481, 2009; in the data active = inhibition above about 15%;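 note: 0% = DMSO vehicle and 100% = wells lacking enzyme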
Arbovirus anti: antivirals against arbovirus infection, primary screen, cell-based, full library, 10K replicate subset; arbovirus infection cell-based antiviral screen; inhibition, % at 10 µM; 200,000 compounds, 0.37% hits; AID 1251, 2008; in the data active = inhibition above about 30%
Redox H2O2 prof: compounds producing H2O2 with reducing agent – biochemical, NIH compound library profiling, artefact control for MLSCN library redox annotation, primary screen; DTT-dependent redox cycling H2O2, phenol red/HRP absorbance; 100% = 100 µM peroxide control, 0% = buffer; activation, % at 10 µM; 200,000 compounds, 0.03% hits;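 active = activation of at least 50% relative to the plate's high and low controls in the primary single-dose screen; inactive = activation below 50%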;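 note: compound incubated with DTT at 0.8 mM final as the reducing agent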
Wee1 stabilizer: Wee1 degradation inhibitors, primary screen, cell-based, HeLa, Wee1K328M-luciferase, luminescence; AID 1321, 2008; 220,000 compounds, 1.2% hits; HeLa Luc-Wee1K328M stability; 100% = proteasome inhibitor MG132 effect; reporter increase, % at 5 µM;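 active = activation above the mean of all tested compounds plus 3 SD, set per screening run, cut at about 8.8% in these data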;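 note: cells exposed to compound for 20 h before luminescence read; 0% = DMSO alone and 100% = MG132 at 30 µM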
Target sequence (P30291 whole entry K328M): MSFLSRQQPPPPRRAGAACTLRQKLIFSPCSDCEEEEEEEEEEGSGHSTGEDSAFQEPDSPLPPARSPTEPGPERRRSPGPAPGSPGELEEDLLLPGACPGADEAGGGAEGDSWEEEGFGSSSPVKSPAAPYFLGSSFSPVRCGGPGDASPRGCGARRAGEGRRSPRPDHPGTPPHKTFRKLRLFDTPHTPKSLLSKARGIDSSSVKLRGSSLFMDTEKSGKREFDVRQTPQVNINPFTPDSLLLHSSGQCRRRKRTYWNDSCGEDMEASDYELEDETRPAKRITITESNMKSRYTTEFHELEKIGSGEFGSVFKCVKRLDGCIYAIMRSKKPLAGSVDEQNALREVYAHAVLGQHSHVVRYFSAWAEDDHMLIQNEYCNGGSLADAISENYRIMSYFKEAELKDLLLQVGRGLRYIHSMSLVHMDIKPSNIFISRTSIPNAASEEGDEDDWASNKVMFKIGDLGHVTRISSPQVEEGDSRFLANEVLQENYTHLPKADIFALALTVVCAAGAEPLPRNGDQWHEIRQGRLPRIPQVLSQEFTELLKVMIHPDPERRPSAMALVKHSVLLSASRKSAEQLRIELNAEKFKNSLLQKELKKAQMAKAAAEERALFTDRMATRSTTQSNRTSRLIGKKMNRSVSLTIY
The depositor's hits bear a star; x = no result shown.

SMILES	PKD1 kinase inh	RBBP9 inhibitor	p97 inhibitor	Arbovirus anti	Redox H2O2 prof	Wee1 stabilizer
COC(=O)c1ccccc1NC(=O)CSc1nccc(C)n1	-7	0	5	1	0	10*
O=C(Nc1ccc2c(c1)S(=O)(=O)N=C1CCCCCN12)c1ccccc1Cl	2	-1	-1	-5	0	-3
Brc1cc2c(cc1/C=N/Nc1nc(N3CCCCC3)nc(N3CCCCC3)n1)OCO2	-4	-10	-3	-9	2	14*
O=C(O)/C=C/c1cn(Cc2ccccc2)nc1-c1ccccc1	-5	-9	10	4	2	-2
COc1ccc(NS(=O)(=O)c2ccc(N3CCCC3)c(NC(=S)Nc3cccc(C)c3C)c2)cc1	-3	-12	7	8	0	0
O=C(O)c1cc(-c2ccc(/C=C3\NC(=O)N(c4ccc(Cl)cc4)C3=O)o2)ccc1Cl	2	-9	4	58*	-1	-3
Cc1cc(NC(=O)CSc2ncnc3sccc23)no1	5	-5	4	1	-1	-2
Cc1ccc2nc(N(CCCN(C)C)C(=O)c3ccco3)sc2c1	1	-6	2	-2	-2	10*
COCCCNC(=O)/C=C1\Sc2ccccc2N(Cc2ccccc2F)C1=O	-2	6	1	0	0	9.7*
O=C(NC(=S)Nc1ccccc1F)c1ccc(Br)o1	-4	3	2	-1	0	11*
CC1Cc2ccccc2N1c1ncnc(N)c1[N+](=O)[O-] (stereo unspecified)	68*	-6	4	8	0	-4
O=C(COc1ccc([N+](=O)[O-])cc1)NCc1cccnc1	-10	-3	3	-6	0	9.2*
O=C(Nc1nnc(-c2ccc3c(c2)OCCO3)o1)C1CCCCC1	1	1	3	-4	0	3
CC(C)c1ccc(C2=C(O)c3ccccc3C(=O)C2=O)cc1	-2	3	2	33*	0	0
CCOc1ccc(C(CC(=O)O)NC(=O)C23CC4CC(CC(C4)C2)C3)cc1 (stereo unspecified)	-1	-4	2	1	-1	2
CCCn1c(C)cc(C(=O)COc2ccc(C)nc2[N+](=O)[O-])c1C	1	-6	2	-4	0	3
CNC(=O)c1c(Br)cnn1-c1ccc(C)cc1	-1	-10	4	-1	-1	9.2*
Cc1[nH]n(-c2ccccc2)c(=O)c1C(C[N+](=O)[O-])c1ccccc1Cl (stereo unspecified)	-5	-4	6	3	0	-2
CCn1cc(C(=O)N2CCCc3ccccc32)c2cc(OC)c(OC)cc2c1=O	-9	-7	-4	5	-2	0
Cc1nnc(SCC(=O)Nc2nc3c(s2)CC(C)CC3)s1 (stereo unspecified)	-5	-8	4	7	2	8.9*
CCCC(=O)Nc1nnc(-c2ccco2)s1	7	-4	-1	-11	2	9
CC1Cc2ccccc2N1C(=O)CSc1nn2c(=O)c(C(C)(C)C)nnc2s1 (stereo unspecified)	-9	-3	-4	7	1	10*
CC(C)Oc1ccc(C2C(C(=O)c3ccco3)=C(O)C(=O)N2CCCN(C)C)cc1 (stereo unspecified)	-4	-4	4	x	3	-2
CCOC(=O)C[n+]1c(C)ccc2c1CCC2	3	-3	0	2	1	-1
O=C(O)c1cc(-c2ccc(/C=C3\NC(=O)N(c4ccccc4)C3=O)o2)ccc1Cl	x	-9	11	x	x	-1
SMILES	PKD1 kinase inh	RBBP9 inhibitor	p97 inhibitor	Arbovirus anti	Redox H2O2 prof	Wee1 stabilizer
COCCCNC(=O)CN(c1cc(C(F)(F)F)ccc1Cl)S(C)(=O)=O	x	-13	-5	x	x	10*
O=[N+]([O-])c1cccc(-c2nc(-c3ccccc3)no2)c1	0	-14	5	-9	-1	0
COc1ccc(-c2nnn(CC(=O)NCCc3ccc(OC)c(OC)c3)n2)cc1	-2	3	1	-1	0	0
O=C(O)CC(NC(=O)COc1ccccc1)c1cccc([N+](=O)[O-])c1 (stereo unspecified)	2	-4	4	2	0	0
O=C(COS(=O)c1ccccc1)Nc1cc(Cl)ccc1N1CCOCC1 (stereo unspecified)	-2	-11	0	30	-2	9.0*
CCOC(=O)C1(CCOc2ccccc2)CCN(Cc2ccc3nonc3c2)CC1	14	-2	-3	4	-1	-1
O=C(Nc1ccccc1)Nc1snnc1C(=O)Nc1cccc(O)c1	-5	-28	10	48*	0	0
CCCOc1ccc(N2C(=O)CC(NCCc3ccc(S(N)(=O)=O)cc3)C2=O)cc1 (stereo unspecified)	-1	-1	5	0	0	9.7*
Cc1ccc(S(=O)(=O)n2[nH]c(=O)c(CCO)c2C)cc1	-2	2	2	-3	2	9.0*
N#Cc1c(NC(=O)CSc2ncnc3sccc23)oc(-c2ccco2)c1-c1ccco1	4	-2	15*	-1	0	2
COc1ccccc1C1C2=C(N=c3s/c(=C/c4cccc(OCC(=O)O)c4)c(=O)n31)c1ccccc1CC2 (stereo unspecified)	-10	-15	3	41*	0	-2
O=C1C=C(NCc2ccc(Cl)cc2)CC(c2ccco2)C1 (stereo unspecified)	3	1	9	-19	3	0
CN(/N=C/c1ccc([N+](=O)[O-])o1)c1ccccc1	-10	-1	-2	-1	0	3
COc1ccc(NS(=O)(=O)c2ccc(N3CCCC3)c(NC(=S)Nc3ccc(SC(F)F)cc3)c2)cc1	-13	-6	4	7	0	9.3*
CCCCCCn1c(=O)c(-c2ccccc2)c(O)c2ccccc21	3	-6	-3	54*	0	-1
O=C(NCCC(c1ccccc1)c1ccccc1)c1cnc2sccn2c1=O	-5	0	-5	11	-1	11*
O=C1COc2ccc(C(=O)COC(=O)Cc3ccsc3)cc2N1	-10	-14	-5	0	-3	10*
Cc1cccc(NC(=S)NC(=O)c2ccc(Br)o2)c1C	-8	-11	-2	5	0	2
O=C1/C(=C/c2ccccn2)SC(=S)N1Cc1ccccc1	x	3	9	x	x	11*

Compound activity deposited in PubChem by several laboratories.
